Reference: PubChem BioAssay
Calls of active or inactive are those of the source.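 Rule for the calls, unless noted: active = inhibition above 20% together with a positive visual image hit; inconclusive = visual image hit but inhibition not above 20%; inactive = no visual image hit.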

Legend:
[1] = inhibitors of TNFa-induced NFkB p65 translocation, primary screen, imaging, HUVEC, MLSMR starter and 10KST1 sets (AID 438); settings: HUVEC TNFa-induced p65 nuclear translocation; cell count: measured here: nuclei count (cytotoxicity indicator), at 2.08 µM; inhibition: at 2 µM, stronger effect = higher value, 0% TNFa-plus-vehicle, 100% no-TNFa wells;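 note: compound added about 3h40 before a 20 min TNFalpha stimulation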;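 for inhibition: signal is the nuclear over cytoplasmic p65 intensity ratio per well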
[2] = inhibitors of E-selectin induction by TNFa, primary screen, imaging, HUVEC, immunofluorescence, MLSMR starter and 10KST1 sets (AID 487;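 active = visually confirmed hit in the image check and inhibition above 20%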;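 for inhibition: signal is fraction of cell area covered by stained E-selectin grains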;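 for nuclei count: 100% = median nuclei count of all wells on the same plate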); settings: HUVEC TNFalpha-induced E-selectin immunofluorescence imaging, at 2 µM; inhibition: stronger effect = higher value; nuclei count: measured here: cell number, toxicity
[3] = DUSP6 inhibitors restoring Erk phosphorylation by chemical complementation, primary imaging in DUSP6-transfected HeLa (AID 609;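 active = compounds giving at least 50% inhibition in the cell-based MKP-3 phosphatase rescue imaging test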;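 for inhibition: phospho-Erk level distribution per well compared with pooled transfected vehicle control wells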); settings: HeLa MKP-3 transfected, phospho-Erk imaging KS statistic, at 10 µM, cells stimulated with TPA for 15 min
[4] = molecular target: Dual specificity protein phosphatase 6 (Homo sapiens) (UniProt Q16828); assay: as above; settings: HeLa MKP-3 transfected, phospho-Erk imaging KS statistic; at 10 µM; stronger effect = higher value; cells stimulated with TPA for 15 min
Chain of Dual specificity protein phosphatase 6 (Homo sapiens) (Q16828 whole entry, looked up): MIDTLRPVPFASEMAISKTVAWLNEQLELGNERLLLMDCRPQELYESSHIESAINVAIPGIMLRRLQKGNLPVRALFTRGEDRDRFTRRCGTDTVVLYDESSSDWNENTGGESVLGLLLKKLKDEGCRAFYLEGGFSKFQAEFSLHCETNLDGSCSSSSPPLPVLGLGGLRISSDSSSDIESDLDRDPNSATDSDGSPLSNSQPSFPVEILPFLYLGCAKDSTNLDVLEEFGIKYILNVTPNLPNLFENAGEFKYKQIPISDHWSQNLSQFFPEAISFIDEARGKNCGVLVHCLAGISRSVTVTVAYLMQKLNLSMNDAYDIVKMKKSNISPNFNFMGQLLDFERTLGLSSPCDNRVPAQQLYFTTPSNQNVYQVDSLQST

[5] = molecular target: Voltage-gated potassium channel subunit beta-2 (Rattus norvegicus) (UniProt P62483); assay: KvBeta enzyme negative modulators, primary screen, biochemical, NADPH fluorescence (AID 622;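 active = fluorescence slope higher than the sample average by over 3 SD, cut at about -0.22 in these data, passing the limit was not always enough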;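 note: slope of raw intensity against log time taken from 70 to 1610 s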); settings: recombinant KvBeta, 4-cyanobenzaldehyde reduction, at 10 µM, stronger effect = higher value
Chain of Voltage-gated potassium channel subunit beta-2 (Rattus norvegicus) (P62483 whole entry, looked up): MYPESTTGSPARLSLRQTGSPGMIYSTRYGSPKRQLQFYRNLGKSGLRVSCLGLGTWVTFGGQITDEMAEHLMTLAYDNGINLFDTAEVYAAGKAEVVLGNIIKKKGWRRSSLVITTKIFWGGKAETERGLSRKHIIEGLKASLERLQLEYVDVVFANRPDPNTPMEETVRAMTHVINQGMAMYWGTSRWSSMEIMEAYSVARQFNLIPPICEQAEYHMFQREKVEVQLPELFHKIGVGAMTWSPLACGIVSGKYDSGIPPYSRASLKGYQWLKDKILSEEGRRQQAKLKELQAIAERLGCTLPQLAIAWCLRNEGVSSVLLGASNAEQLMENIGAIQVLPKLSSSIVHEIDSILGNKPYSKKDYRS

[6] = molecular target: Voltage-gated potassium channel subunit beta-2 (Rattus norvegicus) (UniProt P62483); assay: KvBeta positive modulators, primary screen, biochemical, NADPH fluorescence (AID 623;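 active = NADPH fluorescence slope more negative than the mean of all samples by about 3 SD, 99.7% confidence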;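 note: fluorescence intensity change per second fitted from 20 to 320 s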); settings: Recombinant KvBeta, NADPH fluorescence decrease slope, 10 min; at 10 µM; stronger effect = lower value
[7] = molecular target: Alpha-2C adrenergic receptor (Homo sapiens) (UniProt P18825); assay: modulators of alpha2C/GIRK thallium flux, primary screen, cell-based, HEK293 alpha2C/GIRK1/2 (AID 624;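 active = fluorescence slope after compound addition differing from the mean of all screened samples at 99.7% confidence, in either direction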;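 note: slope of fluorescence ratio to pre-addition baseline per second over 15 to 24 s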); settings: thallium flux BTC fluorescence, at 10 µM, actives lie on both sides
Chain of Alpha-2C adrenergic receptor (Homo sapiens) (P18825 whole entry, looked up): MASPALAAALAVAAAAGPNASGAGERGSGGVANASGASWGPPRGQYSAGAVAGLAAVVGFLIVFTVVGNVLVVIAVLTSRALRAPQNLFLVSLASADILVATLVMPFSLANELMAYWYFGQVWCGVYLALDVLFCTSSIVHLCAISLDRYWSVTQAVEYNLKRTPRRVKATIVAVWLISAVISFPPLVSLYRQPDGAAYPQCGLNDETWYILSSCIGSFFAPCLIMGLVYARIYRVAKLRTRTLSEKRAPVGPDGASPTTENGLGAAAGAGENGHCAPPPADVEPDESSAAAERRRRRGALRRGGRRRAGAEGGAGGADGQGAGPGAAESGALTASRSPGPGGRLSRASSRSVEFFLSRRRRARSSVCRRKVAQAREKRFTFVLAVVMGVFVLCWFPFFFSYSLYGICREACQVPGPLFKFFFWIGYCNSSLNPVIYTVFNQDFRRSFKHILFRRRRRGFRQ

[8] = inhibitors of larval lipid processing in zebrafish, primary screen, whole organism, PED6 fluorescence, gall bladder and intestine (AID 686;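 active = a full or partial loss of lipid-probe fluorescence in the fish gall bladder, intestine or both, judged by eye; inactive = no fluorescence loss, or compound toxic to the fish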;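 note: larvae 5 to 7 days old with five fish per well; signal comes from phospholipase A2 cleavage of quenched PED6 carried via bile; overnight exposure to compound and PED6 before scoring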); settings: Zebrafish larvae PED6 lipid processing, fluorescence scoring; screened at 20 µM (by protocol)
Method in brief: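 Doses: 20 µM single dose. Test system: live zebrafish larvae aged 5-7 days, whole organism. Quantity: five larvae per well. Measured by: By-eye fluorescence microscopy. Reagent: ingested quenched lipid PED6 at 100 nM. Read-out: visual per-well fluorescence inhibition score. Times: overnight exposure of larvae to compound plus PED6.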

[9] = inhibitors of Chlamydomonas gravitaxis, primary screen, whole organism, Chlamydomonas reinhardtii, WT vs cilia-less mutant, absorbance, 96-well (AID 463189;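 active = inhibition at or above 50% relative to wild type and mutant plate controls; inactive = inhibition below 50%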;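 note: 0% = wild type cc124 cells in DMSO and 100% = ciliumless bld1 mutant cells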); settings: OD600 absorbance, 2 days, at 10 µM, stronger effect = higher value
[10] = measured here: cell density z-score
[11] = measured here: nuclear c-Myc green intensity z-score
[12] = measured here: nuclear pErk red intensity z-score, stronger effect = higher value

Structure (SMILES)	cell count [1]	inhibition [1]	inhibition [2]	nuclei count [2]	z-score [3, 10]	z-score [3, 11]	z-score [3, 12]	inhibition [4]	fluorescence slope [5]	NADPH fluorescence slope [6]	slope [7]	outcome [8]	inhibition [9]
Cc1cc(C)nc(NC2=NCC(=O)N2c2cccc(Cl)c2)n1	581	-4.9% (inactive)	-200% (inactive)	141%	1.05	1.03	-2.43	15.9% (inactive)	-0.517 (inactive)	-4.2e-05 (inactive)	0.00561 (inactive)	inactive	-3.6% (inactive)
C=CCOC(=O)C1=C(C)OC(N)=C(C#N)C1c1ccoc1 (centres undefined)	564	2.9% (inactive)	-24.3% (inactive)	166%	-0.735	-0.099	0.124	2.46% (inactive)	-0.32 (inactive)	2.2e-05 (inactive)	0.00536 (inactive)	inactive	26.4% (inactive)
Cn1c(SCC(=O)N2CCOCC2)nnc1-c1ccc(Cl)cc1Cl	359	-9.4% (inactive)	-17.3% (inactive)	101%	0.947	-0.186	-0.938	1.75% (inactive)	-0.453 (inactive)	1.1e-05 (inactive)	0.00668 (inactive)	inactive	-14.7% (inactive)
COc1ccccc1C(=O)NC(=Nc1nc2ccccc2o1)NC(=O)c1ccccc1OC	511	-2.8% (inactive)	0.2% (inactive)	100%	-1.24	-0.586	0.38	-2.91% (inactive)	-0.572 (inactive)	-9.6e-05 (inactive)	0.0126 (inactive)	inactive	-7.36% (inactive)
CN(C)CCCOC(=O)C1c2ccccc2Oc2ccccc21	542	1.3% (inactive)	31.3% (inactive)	169%	-1.43	-0.729	0.0446	-8.76% (inactive)	-0.329 (inactive)	-1.7e-05 (inactive)	0.00512 (inactive)	inactive	8% (inactive)
Cc1ccsc1C1NC(=O)c2c(sc3c2CCCC3)N1 (centres undefined)	584	-31.7% (inactive)	-31.6% (inactive)	166%	-1.62	-0.46	1.02	-18.6% (inactive)	-0.411 (inactive)	-3.5e-05 (inactive)	0.00518 (inactive)	inactive	22.5% (inactive)
CCCC(=O)Nc1sc2c(c1C#N)CCCC2	385	7.8% (inactive)	-83.9% (inactive)	110%	-0.165	0.756	-2.32	3.56% (inactive)	-0.445 (inactive)	-0.000372 (inactive)	0.00647 (inactive)	inactive	-10.7% (inactive)
Cc1ccnc(N2CCN(c3cc(C)c(C#N)c4nc5ccccc5n34)CC2)c1	572	7.2% (inactive)	-151% (inactive)	125%	0.222	0.0486	-0.157	13.9% (inactive)	-0.408 (inactive)	-8.8e-06 (inactive)	0.00554 (inactive)	inactive	-4.75% (inactive)
Cc1nc(N2CCOCC2)c(C#N)c2c1COC(C)(C)C2	582	-0.2% (inactive)	-43.9% (inactive)	99.8%	-1.02	1	-1.11	3.66% (inactive)	-0.521 (inactive)	-4.3e-05 (inactive)	0.00501 (inactive)	inactive	-6.08% (inactive)
COc1ccccc1-c1nn2c(-c3ccco3)nnc2s1	544	-2.9% (inactive)	-39.4% (inactive)	162%	0.365	-0.311	-0.198	-2.47% (inactive)	-0.42 (inactive)	-8.7e-05 (inactive)	0.00698 (inactive)	inactive	10.9% (inactive)
Cc1cccn2c(=O)c3cc(C#N)c(=N)n(Cc4ccncc4)c3nc12	604	-18.3% (inactive)	-96.5% (inactive)	165%	0.463	-1.24	0.303	-4.27% (inactive)	-0.479 (inactive)	-4.2e-05 (inactive)	0.00367 (inactive)	inactive	-9.33% (inactive)
N#CC1=C(SCC(=O)c2ccccc2)NC2=C(C(=O)CCC2)C1c1ccco1 (centres undefined)	310	-8% (inactive)	-43.4% (inactive)	91.7%	-2.24	2.65	-0.86	1.42% (inactive)	-0.435 (inactive)	-3.2e-05 (inactive)	0.00719 (inactive)	inactive	-15.7% (inactive)
Clc1ccccc1CSc1nnc(-c2ccco2)c(-c2ccco2)n1	554	-6.9% (inactive)	-21.1% (inactive)	157%	-1.8	0.808	0.169	-10.5% (inactive)	-0.407 (inactive)	-1.8e-05 (inactive)	0.00446 (inactive)	inactive	19.9% (inactive)
